In ChEMBL document CHEMBL2375307, “Synthesis and identification of β-aryloxyquinoline based diversely fluorine substituted N-aryl quinolone derivatives as a new class of antimicrobial, antituberculosis and antioxidant agents” (Eur J Med Chem, 2013):
Values after ≈ are worked out from the molar mass of the structure shown.

Key:
[1] = test system: Streptococcus pneumoniae; test: Antibacterial activity against Streptococcus pneumoniae MTCC 1936 assessed as growth inhibition after overnight incubation by NCCLS broth microdilution method; assay type: functional
Procedure, shortened: (§1)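 Broth microdilution per NCCLS in Mueller Hinton broth, compounds diluted in DMSO. Primary screen at 500, 250 and 200 µg/mL; actives retested at 100, 62.5, 50, 25 and 12.5 µg/mL. Tubes incubated overnight at 37 °C. […] Non-growing tubes subcultured overnight at 37 °C to judge bacteriostatic versus bactericidal action.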

[2] = test system: Bacillus subtilis; test: Antibacterial activity against Bacillus subtilis MTCC 441 assessed as growth inhibition after overnight incubation by NCCLS broth microdilution method; assay type: functional; procedure, shortened: as §1
[3] = test system: Clostridium tetani; test: Antibacterial activity against Clostridium tetani MTCC 449 assessed as growth inhibition after overnight incubation by NCCLS broth microdilution method; assay type: functional
[4] = test system: Vibrio cholerae; test: Antibacterial activity against Vibrio cholerae MTCC 3906 assessed as growth inhibition after overnight incubation by NCCLS broth microdilution method; assay type: functional
[5] = test system: Escherichia coli; test: Antibacterial activity against Escherichia coli MTCC 443 assessed as growth inhibition after overnight incubation by NCCLS broth microdilution method; assay type: functional; procedure, shortened: as §1
[6] = test system: Salmonella typhi; test: Antibacterial activity against Salmonella typhi MTCC 98 assessed as growth inhibition after overnight incubation by NCCLS broth microdilution method; assay type: functional, Salmonella enterica subsp. enterica serovar Typhi; settings: Salmonella enterica
[7] = test system: Aspergillus fumigatus; test: Antifungal activity against Aspergillus fumigatus MTCC 3008 assessed as growth inhibition after overnight incubation by NCCLS broth microdilution method; assay type: functional; procedure, shortened: as §1
[8] = Antioxidant activity of the compound assessed as ascorbic acid equivalent of ferric tripyridyl triazine reducing activity at 200 ug/mL after 15 mins by FRAP assay; assay type: functional
Procedure, shortened: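 FRAP, modified Benzie and Strain method. Fe(III)-TPTZ reagent made with TPTZ in 40 mM HCl, FeCl3 solution and acetate buffer pH 3.6. 200 µL sample solution mixed with 3 mL reagent and held 15 min at 37 °C. Fe(II)-TPTZ read at 593 nm against an ascorbic acid standard, expressed as ascorbic acid equivalents (mmol/100 g compound).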

[9] = test system: Candida albicans; test: Antifungal activity against Candida albicans MTCC 227 assessed as growth inhibition after overnight incubation by NCCLS broth microdilution method; assay type: functional; procedure, shortened: as §1
[10] = test system: Mycobacterium tuberculosis; test: Antitubercular activity against Mycobacterium tuberculosis H37Rv assessed as growth inhibition at 250 ug/mL after 12 to 28 days by Lowenstein-Jensen method relative to control; assay type: functional; settings: read-out: GI
Procedure, shortened: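 Modified Lowenstein-Jensen method. Compound at 250 in DMSO added to liquid L-J medium, then sterilized by inspissation and incubated 24 h at 37 °C. Streaked with H37Rv harvested in 0.85% saline (5 × 10⁴ bacilli/tube) and incubated at 37 °C. Colonies read at 12, 22 and 28 days versus drug-free control; no colonies or <20 colonies scored as inhibition.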

Compound | MIC [1] [µg/mL] | MIC [2] [µg/mL] | MIC [3] [µg/mL] | MIC [4] [µg/mL] | MIC [5] [µg/mL] | MIC [6] [µg/mL] | MIC [7] [µg/mL] | Activity [8] [equiv] | MIC [9] [µg/mL] | inhibition of growth at 250 µg/mL [10] [%]
CCn1cc(C(=O)O)c(=O)c2cc(F)c(N3CCNCC3)cc21 [NORFLOXACIN] | 10 (≈ 31.3 µM) | 100 (≈ 313 µM) | 50 (≈ 157 µM) | 10 (≈ 31.3 µM) | 10 (≈ 31.3 µM) | 10 (≈ 31.3 µM) | – | – | – | –
COc1ccc2nc(Oc3ccc(C#N)cc3)c(C3C(C#N)=C(N)N(c4cc(F)ccc4F)C4=C3C(=O)CC(C)(C)C4)cc2c1 (stereo unspecified) | 250 (≈ 414 µM) | 250 (≈ 414 µM) | 200 (≈ 331 µM) | 200 (≈ 331 µM) | 200 (≈ 331 µM) | 250 (≈ 414 µM) | > 1000 | 25.4 | > 1000 | 54
Cc1ccc2nc(Oc3ccc(C#N)cc3)c(C=O)cc2c1 | 200 (≈ 694 µM) | 100 (≈ 347 µM) | 100 (≈ 347 µM) | 125 (≈ 434 µM) | 62.5 (≈ 217 µM) | 125 (≈ 434 µM) | 250 (≈ 867 µM) | 16 | > 1000 | 26
O=C(O)c1cn(C2CC2)c2cc(N3CCNCC3)c(F)cc2c1=O [CIPROFLOXACIN] | 50 (≈ 151 µM) | – | – | 25 (≈ 75.4 µM) | 25 (≈ 75.4 µM) | 25 (≈ 75.4 µM) | – | – | – | –
O=C(N[C@H](CO)[C@H](O)c1ccc([N+](=O)[O-])cc1)C(Cl)Cl [CHLORAMPHENICOL] | 50 (≈ 155 µM) | 50 (≈ 155 µM) | 50 (≈ 155 µM) | 50 (≈ 155 µM) | 50 (≈ 155 µM) | 50 (≈ 155 µM) | – | – | – | –
COc1ccc2nc(Oc3ccc(C#N)cc3)c(C=O)cc2c1 | 200 (≈ 657 µM) | 250 (≈ 822 µM) | 200 (≈ 657 µM) | 250 (≈ 822 µM) | 250 (≈ 822 µM) | 100 (≈ 329 µM) | 1000 (≈ 3290 µM) | 47 | 1000 (≈ 3290 µM) | 11
N#CC1=C(N)N(c2ccc(F)c(F)c2)C2=C(C(=O)CCC2)C1c1cc2ccccc2nc1Oc1ccc(C#N)cc1 (stereo unspecified) | 100 (≈ 183 µM) | 250 (≈ 458 µM) | 100 (≈ 183 µM) | 100 (≈ 183 µM) | 100 (≈ 183 µM) | 125 (≈ 229 µM) | > 1000 | 193 | 250 (≈ 458 µM) | 75
N#CC1=C(N)N(c2cccc(C(F)(F)F)c2)C2=C(C(=O)CCC2)C1c1cc2ccccc2nc1Oc1ccc(C#N)cc1 (stereo unspecified) | 125 (≈ 216 µM) | 100 (≈ 173 µM) | 250 (≈ 433 µM) | 250 (≈ 433 µM) | 200 (≈ 346 µM) | 250 (≈ 433 µM) | 1000 (≈ 1730 µM) | 270 | 1000 (≈ 1730 µM) | 52
CC1(C)CC(=O)C2=C(C1)N(c1ccc(F)c(F)c1)C(N)=C(C#N)C2c1cc2cc(Cl)ccc2nc1Oc1ccc(C#N)cc1 (stereo unspecified) | 100 (≈ 164 µM) | 200 (≈ 329 µM) | 125 (≈ 206 µM) | 250 (≈ 411 µM) | 125 (≈ 206 µM) | 200 (≈ 329 µM) | 500 (≈ 822 µM) | 3.36 | 500 (≈ 822 µM) | 84
COc1ccc2nc(Oc3ccc(C#N)cc3)c(C3C(C#N)=C(N)N(c4cccc(C(F)(F)F)c4)C4=C3C(=O)CC(C)(C)C4)cc2c1 (stereo unspecified) | 200 (≈ 315 µM) | 250 (≈ 393 µM) | 500 (≈ 787 µM) | 250 (≈ 393 µM) | 125 (≈ 197 µM) | 200 (≈ 315 µM) | 500 (≈ 787 µM) | 14.3 | 1000 (≈ 1570 µM) | 62
CC1(C)CC(=O)C2=C(C1)N(c1ccc(F)c(F)c1)C(N)=C(C#N)C2c1cc2ccccc2nc1Oc1ccc(C#N)cc1 (stereo unspecified) | 200 (≈ 349 µM) | 200 (≈ 349 µM) | 100 (≈ 174 µM) | 100 (≈ 174 µM) | 125 (≈ 218 µM) | 200 (≈ 349 µM) | 500 (≈ 872 µM) | 19.6 | 500 (≈ 872 µM) | 64
N#Cc1ccc(Oc2nc3ccccc3cc2C=O)cc1 | 250 (≈ 911 µM) | 200 (≈ 729 µM) | 250 (≈ 911 µM) | 250 (≈ 911 µM) | 100 (≈ 365 µM) | 100 (≈ 365 µM) | 500 (≈ 1820 µM) | 19.2 | 1000 (≈ 3650 µM) | 42
COc1ccc2nc(Oc3ccc(C#N)cc3)c(C3C(C#N)=C(N)N(c4ccc(F)c(F)c4)C4=C3C(=O)CC(C)(C)C4)cc2c1 (stereo unspecified) | 250 (≈ 414 µM) | 250 (≈ 414 µM) | 250 (≈ 414 µM) | 100 (≈ 166 µM) | 62.5 (≈ 104 µM) | 200 (≈ 331 µM) | > 1000 | 153 | > 1000 | 24
